Reference: ChEMBL document CHEMBL1141526, “3-Amino-1,5-benzodiazepinones: potent, state-dependent sodium channel blockers with anti-epileptic activity” (Bioorg Med Chem Lett, 2008)
Activity calls are given as the source filed them. The calls are words filed in the database; no cut-off is given here.

Experiments:
[1] = molecular target: T1, Sodium channel protein type 9 subunit alpha (Homo sapiens, UniProt Q15858); experiment: Inhibition of human Nav1.7 sodium channel expressed in HEK293 cells by FRET assay; assay type: cell-based
How it was run: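 HEK-293 cells stably expressing hNav1.7 were used in a functional membrane-potential assay. Channel block was read as FRET between two membrane-associated dyes; the value is reported as IC50.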
Target sequence in this assay (Q15858 whole entry): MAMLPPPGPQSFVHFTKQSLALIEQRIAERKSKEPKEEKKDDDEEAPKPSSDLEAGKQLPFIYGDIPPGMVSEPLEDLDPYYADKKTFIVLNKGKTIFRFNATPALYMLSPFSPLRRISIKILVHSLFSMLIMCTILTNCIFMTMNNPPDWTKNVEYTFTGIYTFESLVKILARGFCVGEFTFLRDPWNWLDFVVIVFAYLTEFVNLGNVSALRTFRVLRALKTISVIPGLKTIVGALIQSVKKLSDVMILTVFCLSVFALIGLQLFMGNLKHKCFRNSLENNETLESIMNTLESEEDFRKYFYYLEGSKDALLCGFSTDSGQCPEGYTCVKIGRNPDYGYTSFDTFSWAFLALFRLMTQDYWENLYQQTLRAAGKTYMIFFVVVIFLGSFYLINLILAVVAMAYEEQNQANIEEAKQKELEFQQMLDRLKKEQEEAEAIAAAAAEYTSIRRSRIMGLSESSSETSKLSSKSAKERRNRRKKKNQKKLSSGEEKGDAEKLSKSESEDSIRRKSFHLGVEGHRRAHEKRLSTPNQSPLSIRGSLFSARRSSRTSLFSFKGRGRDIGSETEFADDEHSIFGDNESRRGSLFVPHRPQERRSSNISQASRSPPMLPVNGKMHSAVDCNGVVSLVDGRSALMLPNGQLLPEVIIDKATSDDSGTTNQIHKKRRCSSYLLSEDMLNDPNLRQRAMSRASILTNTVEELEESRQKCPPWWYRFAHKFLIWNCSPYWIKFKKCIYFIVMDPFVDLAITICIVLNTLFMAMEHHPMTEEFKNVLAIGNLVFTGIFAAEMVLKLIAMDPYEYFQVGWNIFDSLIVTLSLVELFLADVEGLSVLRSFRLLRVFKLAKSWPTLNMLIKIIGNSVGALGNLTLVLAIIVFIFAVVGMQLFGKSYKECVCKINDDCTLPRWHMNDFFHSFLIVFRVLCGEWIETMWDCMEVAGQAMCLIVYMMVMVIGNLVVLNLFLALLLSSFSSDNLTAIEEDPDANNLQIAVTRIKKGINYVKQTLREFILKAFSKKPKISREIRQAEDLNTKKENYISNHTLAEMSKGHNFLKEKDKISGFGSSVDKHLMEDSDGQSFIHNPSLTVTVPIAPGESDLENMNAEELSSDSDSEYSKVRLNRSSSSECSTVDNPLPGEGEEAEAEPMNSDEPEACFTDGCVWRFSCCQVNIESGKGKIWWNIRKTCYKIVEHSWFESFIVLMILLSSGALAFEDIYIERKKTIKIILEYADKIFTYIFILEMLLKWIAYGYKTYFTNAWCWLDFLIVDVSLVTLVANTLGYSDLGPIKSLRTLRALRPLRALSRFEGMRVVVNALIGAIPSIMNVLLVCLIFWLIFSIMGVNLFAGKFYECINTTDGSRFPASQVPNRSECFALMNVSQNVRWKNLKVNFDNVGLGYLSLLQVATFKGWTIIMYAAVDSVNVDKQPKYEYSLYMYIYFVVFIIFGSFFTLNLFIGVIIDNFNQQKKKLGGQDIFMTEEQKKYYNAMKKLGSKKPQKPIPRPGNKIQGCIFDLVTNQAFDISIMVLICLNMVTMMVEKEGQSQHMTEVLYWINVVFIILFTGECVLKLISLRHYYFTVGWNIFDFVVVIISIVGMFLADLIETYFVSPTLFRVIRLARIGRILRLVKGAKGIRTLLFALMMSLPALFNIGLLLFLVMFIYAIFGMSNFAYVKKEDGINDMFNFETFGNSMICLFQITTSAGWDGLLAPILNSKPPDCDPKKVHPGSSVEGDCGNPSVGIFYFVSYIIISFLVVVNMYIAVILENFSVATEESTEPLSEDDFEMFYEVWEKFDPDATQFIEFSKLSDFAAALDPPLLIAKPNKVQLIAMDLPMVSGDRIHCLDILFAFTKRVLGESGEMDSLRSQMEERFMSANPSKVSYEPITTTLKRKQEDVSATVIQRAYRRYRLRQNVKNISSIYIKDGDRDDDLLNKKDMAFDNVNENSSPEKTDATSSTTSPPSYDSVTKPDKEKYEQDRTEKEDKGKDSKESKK

[2] = system: hERG (Potassium voltage-gated channel subfamily H member 2, Homo sapiens); experiment: Displacement of [35S]MK-0499 from human hERG potassium channel at 10 uM
[3] = system: hERG (Potassium voltage-gated channel subfamily H member 2, Homo sapiens); experiment: Displacement of [35S]MK-0499 from human hERG potassium channel at 1 uM
[4] = Oral bioavailability in Sprague-Dawley rat at 3.0 mg/kg; assay type: ADME, organism-based; conditions: in vivo
How it was run: (§1)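 Fasted male Sprague–Dawley rats (n = 3 per route) received 1.0 mg/kg iv through a femoral vein cannula or 3.0 mg/kg po by gavage. Compound was formulated at 1.5 mg/mL in PEG300/water or DMSO/PEG300/water. Serial blood sampled at 5 min (iv only), 15 and 30 min, and 1, 2, 4, 6, 8 h. Plasma was acetonitrile-precipitated and measured by LC–MS/MS.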

[5] = Clearance in Sprague-Dawley rat at 1.0 mg/kg, iv; assay type: ADME, organism-based; parameters: dose 1 mg/kg, route intravenous; conditions: in vivo; how it was run: as §1
[6] = Half life in Sprague-Dawley rat at 1.0 mg/kg, iv; assay type: ADME, organism-based; parameters: dose 1 mg/kg, route intravenous; conditions: in vivo; how it was run: as §1
[7] = Cmax in Sprague-Dawley rat at 3.0 mg/kg, po; conditions: in vivo
[8] = system: Mus musculus; experiment: Anticonvulsant activity in C57BL6J mouse assessed as prevention of shock-induced tonic-clonic seizures at 3 mg/kg, po after 30 mins; assay type: functional; conditions: for ED50: 0.5 h
How it was run: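 Male C57BL6J mice, 14 weeks old. Dosed 3 mg/kg by gavage in 5% EtOH + 10% Tween 80 + 85% water, sonicated, 2 mL/kg. Maximal electroshock via auricular electrodes 30 min post-dose: 100 Hz, 0.7 ms pulse width, 0.5 s duration, 18 mA. Read-out was protection from tonic–clonic seizures; n = 10.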

[9] = molecular target: T1, Sodium channel protein type 9 subunit alpha; experiment: Inhibition of human Nav1.7 sodium channel expressed in HEK293 cells at a membrane potential of -70 mV by whole cell voltage clamp technique; assay type: cell-based
How it was run: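 Whole-cell voltage clamp on HEK-293 cells stably expressing hNav1.7. Peak current evoked by 20 ms depolarizations from −70 mV. Bath: 40 mM NaCl, 120 mM NMDG–Cl, 1 mM KCl, 2.7 mM CaCl2, 0.5 mM MgCl2, 10 mM NMDG–Hepes, pH 7.4. Pipette: Cs–methanesulfonate/CsCl/CsF/BAPTA-based, pH 7.4. Junction potentials (<4 mV) were not corrected.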
Target sequence in this assay (Q15858 whole entry): as above

[10] = molecular target: T1, Sodium channel protein type 9 subunit alpha; conditions: HEK293, 1 uM
Target sequence in this assay (Q15858 whole entry, looked up): as the sequence (Q15858 whole entry) above

[11] = molecular target: T1, Sodium channel protein type 9 subunit alpha; conditions: HEK293
Target sequence in this assay (Q15858 whole entry, looked up): as the sequence (Q15858 whole entry) above

Row | SMILES | IC50 [1] | inhibition [2] | inhibition [3] | other results
1 | CC(C)N1C(=O)[C@H](NC(=O)[C@@H](Cc2cccc(F)c2)NC(=O)OC(C)(C)C)CN(CC2CC2)c2ccccc21 | 0.096 µM | 17% | – | –
2 | CC(C)N1C(=O)[C@H](NC(=O)[C@@H](Cc2ccccc2F)NC(=O)OC(C)(C)C)CN(CC2CC2)c2ccccc21 (stereo in doubt; 14) [listing 1 of 2 here] | – | 33% | 7% | –
3 | CC(C)N1C(=O)[C@H](NC(=O)[C@@H](Cc2ccccc2F)NC(=O)OC(C)(C)C)CN(CC2CC2)c2ccccc21 (stereo in doubt; 22) [listing 1 of 2 here] | 0.102 µM | – | – | –
4 | CC(C)N1C(=O)[C@H](NC(=O)[C@@H](Cc2ccccc2F)NC(=O)OC(C)(C)C)CN(CC2CC2)c2ccccc21 (stereo in doubt; 14) [listing 2 of 2 here] | – | – | – | IC50 ([1]; hek293): 0.102 µM
5 | CN1C(=O)[C@H](NC(=O)[C@@H](Cc2ccccc2F)NC(=O)OC(C)(C)C)CN(CC2CCCCC2)c2ccccc21 | 0.188 µM | 43% | 17% | –
6 | CC(C)(C)OC(=O)N[C@H](Cc1ccccc1C(F)(F)F)C(=O)N[C@@H]1CN(CC2CC2)c2ccccc2N(CC(F)(F)F)C1=O | 0.131 µM | 11% | – | bioavailability [4]: 10%; clearance [5]: 51 mL/min/kg; half-life [6]: 2.4 h; Cmax [7]: 60 nM
7 | CC(C)(C)OC(=O)N[C@H](Cc1ccccc1F)C(=O)N[C@@H]1CN(CC2CC2)c2ccccc2N(CC(F)(F)F)C1=O | 0.101 µM | 20% | 7% | –
8 | CC(C)N1C(=O)[C@H](NC(=O)[C@@H](Cc2c(F)cccc2F)NC(=O)OC(C)(C)C)CN(CC2CC2)c2ccccc21 | 0.097 µM | 25% | – | –
9 | Nc1nnc(-c2cccc(Cl)c2Cl)c(N)n1 [LAMOTRIGINE] | – | – | – | ED50 [8]: 2.2 mg/kg
10 | CN1C[C@@H](NC(=O)[C@@H](Cc2ccccc2F)NC(=O)OC(C)(C)C)C(=O)N(C)c2ccccc21 | 0.142 µM | 7% | 0% | –
11 | CC(C)(C)OC(=O)N[C@H](Cc1cccc(F)c1)C(=O)N[C@@H]1CN(CC2CC2)c2ccccc2N(CC(F)(F)F)C1=O | 0.142 µM | 17% | – | –
12 | CC(C)(C)OC(=O)N[C@H](Cc1cc(C(F)(F)F)ccc1C(F)(F)F)C(=O)N[C@@H]1CN(CC2CC2)c2ccccc2N(CC(F)(F)F)C1=O | 0.12 µM | 6% | – | –
13 | CC(C)N1C(=O)[C@H](NC(=O)[C@@H](Cc2ccc(F)cc2)NC(=O)OC(C)(C)C)CN(CC2CC2)c2ccccc21 | 0.196 µM | – | – | –
14 | CC(C)(C)OC(=O)N[C@H](Cc1ccc(F)cc1)C(=O)N[C@@H]1CN(CC2CC2)c2ccccc2N(CC(F)(F)F)C1=O | 0.219 µM | – | – | –
15 | CC(C)N1C(=O)[C@H](NC(=O)[C@@H](Cc2ccccc2C(F)(F)F)NC(=O)OC(C)(C)C)CN(CC2CC2)c2ccccc21 | 0.149 µM | – | – | bioavailability [4]: 9%; clearance [5]: 23 mL/min/kg; half-life [6]: 2.5 h; Cmax [7]: 150 nM
16 | NC(=O)N1c2ccccc2C=Cc2ccccc21 [CARBAMAZEPINE] | – | – | – | ED50 [8]: 3.4 mg/kg
17 | CC(C)N1C(=O)[C@H](NC(=O)[C@@H](Cc2ccccc2F)NC(=O)OC(C)(C)C)CN(CC2CC2)c2ccccc21 (stereo in doubt; 22) [listing 2 of 2 here] | – | 32% | – | –
18 | CN1C(=O)[C@H](NC(=O)[C@@H](Cc2ccccc2F)NC(=O)OC(C)(C)C)CNc2ccccc21 | 0.409 µM | 25% | 0% | –

More lines, main results first:

Row | IC50 [1] | SMILES | inhibition [2] | inhibition [3] | other results
19 | 0.052 µM | CC(C)N1C(=O)[C@H](NC(=O)[C@@H](Cc2ccccc2)NC(=O)OC(C)(C)C)CN(CC2CC2)c2ccccc21 | 42% | – | –
20 | 0.073 µM | CC(C)(C)OC(=O)N[C@H](Cc1ccccc1OC(F)(F)F)C(=O)N[C@@H]1CN(CC2CC2)c2ccccc2N(CC(F)(F)F)C1=O | – | – | –
21 | 0.075 µM | CC(C)N1C(=O)[C@H](NC(=O)[C@@H](Cc2ccccc2OC(F)(F)F)NC(=O)OC(C)(C)C)CN(CC2CC2)c2ccccc21 | 35% | – | bioavailability [4]: 4%; clearance [5]: 30 mL/min/kg; half-life [6]: 2.4 h; Cmax [7]: 40 nM
22 | 0.049 µM | CN1C(=O)[C@H](NC(=O)[C@@H](Cc2ccccc2F)NC(=O)OC(C)(C)C)CN(CC2CC2)c2ccccc21 | – | – | –
23 | 0.081 µM | CN1C(=O)[C@H](NC(=O)[C@@H](Cc2ccccc2F)NC(=O)OC(C)(C)C)CN(CC2CCC2)c2ccccc21 | 65% | 20% | –
24 | 0.03 µM | CC(C)(C)OC(=O)N[C@H](Cc1ccccc1)C(=O)N[C@@H]1CN(CC2CC2)c2ccccc2N(CC(F)(F)F)C1=O | – | – | bioavailability [4]: 5%; clearance [5]: 48 mL/min/kg; half-life [6]: 3.1 h; Activity [8]: Active; IC50 [9]: 0.00154 µM; Ki [9]: 0.00063 µM; inhibition [10]: < 10%; Kr [11]: > 5 µM; Cmax [7]: 30 nM
25 | 0.047 µM | CN1C(=O)[C@H](NC(=O)[C@@H](Cc2ccccc2F)NC(=O)OC(C)(C)C)CN(CC(F)(F)F)c2ccccc21 | 62% | 36% | –
26 | 0.025 µM | CN1C(=O)[C@H](NC(=O)[C@@H](Cc2ccccc2F)NC(=O)OC(C)(C)C)CN(Cc2ccccc2)c2ccccc21 | 84% | 14% | –
